Among the data in ChEMBL document CHEMBL4190262, “Tuning of β-glucosidase and α-galactosidase inhibition by generation and in situ screening of a library of pyrrolidine-triazole hybrid molecules” (Eur J Med Chem, 2017) are inhibition and IC50 values, retold here.

For experiment [1], the target named is Alpha-galactosidase (Coffea arabica) (UniProt Q42656). The experiment is described as follows: Inhibition of coffee beans alpha-galactosidase at 1 mM using p-nitrophenyl glycopyranoside preincubated for 5 mins followed by substrate addition measured after 20 mins by visible absorption spectroscopic method relative to control. The method, boiled down: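 Test compound at 1 mM in well. Mix: 0.01–0.5 units/mL enzyme plus 10 mM p-nitrophenyl glycopyranoside (aqueous solution), buffered to the enzyme's optimal pH. Enzyme and inhibitor preincubated 5 min at rt. Substrate then added and incubated 20 min at 37 °C. Stopped with sodium borate (pH 9.8). p-Nitrophenolate read at 405 nm. Duplicates averaged.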
Alpha-galactosidase (Coffea arabica), sequence (Q42656 16-378 limits assumed): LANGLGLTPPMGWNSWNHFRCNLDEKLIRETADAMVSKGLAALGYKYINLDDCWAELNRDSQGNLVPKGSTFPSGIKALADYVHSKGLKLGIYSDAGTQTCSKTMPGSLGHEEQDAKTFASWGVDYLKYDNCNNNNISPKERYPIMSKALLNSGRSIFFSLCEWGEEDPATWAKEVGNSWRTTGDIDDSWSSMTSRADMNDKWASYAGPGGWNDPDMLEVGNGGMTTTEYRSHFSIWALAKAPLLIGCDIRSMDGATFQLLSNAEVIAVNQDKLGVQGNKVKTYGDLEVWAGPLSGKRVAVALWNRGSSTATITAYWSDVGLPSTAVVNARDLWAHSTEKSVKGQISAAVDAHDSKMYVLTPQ

A further experiment concerns Prunus dulcis. The experiment is described as follows: Inhibition of almond beta-glucosidase at 10 uM using p-nitrophenyl glycopyranoside preincubated for 5 mins followed by substrate addition measured after 20 mins by visible absorption spectroscopic method relative to control. The essentials: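 Crude click-reaction products screened in situ. Azide (final 15 mM) was reacted with each alkyne using sodium ascorbate/CuSO4 in tBuOH–H2O for 24 h at rt, then diluted with water. Tested at 10 μM per well, assuming quantitative conversion, against almond β-glucosidase at pH 5, 37 °C. p-Nitrophenyl glycoside read-out at 405 nm.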

Experiment [2] concerns the target T1, Alpha-galactosidase A (Homo sapiens) (UniProt P06280).
T1 sequence (whole entry): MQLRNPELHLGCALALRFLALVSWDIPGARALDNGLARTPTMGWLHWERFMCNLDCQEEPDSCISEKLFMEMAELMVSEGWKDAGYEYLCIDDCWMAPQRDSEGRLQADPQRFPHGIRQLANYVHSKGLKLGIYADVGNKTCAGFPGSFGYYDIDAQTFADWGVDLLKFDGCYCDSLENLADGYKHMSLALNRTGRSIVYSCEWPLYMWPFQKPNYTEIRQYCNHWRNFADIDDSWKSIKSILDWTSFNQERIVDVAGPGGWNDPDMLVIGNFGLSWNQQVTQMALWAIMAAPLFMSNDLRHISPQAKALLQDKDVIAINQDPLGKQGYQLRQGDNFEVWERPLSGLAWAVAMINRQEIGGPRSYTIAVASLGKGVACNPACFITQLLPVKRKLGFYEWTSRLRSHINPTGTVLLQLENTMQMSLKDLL
The experiment is described as follows: Inhibition of human lysosomal alpha-galactosidase A at 1 mM using 4-methylumbelliferyl-alpha-D-galactopyranoside as substrate preincubated for 45 mins followed by substrate addition measured after 30 mins by fluorescence spectroscopic method relative to control. The essentials:
(§1)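 Enzyme in 100 mM McIlvaine buffer pH 5.2 with 0.25% sodium taurocholate and 0.1% Triton X-100, with inhibitor. Preincubated at 0 °C for 45 min, then started with 3 mM 4-methylumbelliferyl glycoside substrate solution and incubated 30 min at 37 °C. Stopped with 400 mM glycine-NaOH pH 10.6. 4-Methylumbelliferone fluorescence read at ex 362/em 450 nm.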

A short description of experiment [3]: Inhibition of bovine liver beta-glucosidase using p-nitrophenyl glycopyranoside preincubated for 5 mins followed by substrate addition measured after 20 mins by visible absorption spectroscopic method. Also on record: species or system Bos taurus. The essentials:
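IC50 determined only for compounds giving ≥80% inhibition at 1 mM, read from plots of % inhibition versus inhibitor concentration. p-Nitrophenyl glycopyranoside substrate (10 mM solution) at the enzyme's optimal pH, with 0.01–0.5 units/mL enzyme. 5 min rt preincubation with enzyme, then 20 min at 37 °C. Borate stop (pH 9.8), absorbance at 405 nm. Duplicates averaged.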

In another experiment the target is T2, Alpha-galactosidase A (Homo sapiens, UniProt P06280).
T2 sequence (P06280 whole entry): T1 sequence (whole entry)
The experiment is described as follows: Inhibition of human lysosomal alpha-galactosidase A using 4-methylumbelliferyl-alpha-D-galactopyranoside as substrate preincubated for 45 mins followed by substrate addition measured after 30 mins by fluorescence spectroscopic method. The essentials:
as §1

Regarding `O[C@@H]1[C@H](O)CN[C@H]1Cn1cc(-c2ccccc2)nn1`, the inhibition in experiment [1] is under 50%; in the experiment with Prunus dulcis, 72%; in experiment [2], under 50%.
In the case of `O[C@@H]1[C@H](O)CN[C@@H]1Cn1cc(-c2ccccc2)nn1`, the half-inhibitory concentration (IC50) in experiment [3] is 240 µM; on Alpha-galactosidase A it was 171 µM.
